Series [1] has as its system Human immunodeficiency virus 1. In words: Antiviral activity against HIV1 NL4-3 infected in human TZM-bl cells assessed as reduction in luciferase gene expression by luminescence assay. The note with it: Human immunodeficiency virus 1, NL4-3, TZM-bl. The format is functional, organism-based. In short, it runs like this:
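Single-cycle HIV-1 NL4-3 infection of TZM-bl cells; HIV-1 tat-driven luciferase expression after viral entry read as the measure of inhibition. […] control is NL4-3 infection without compound. Values are the mean of two or more independent experiments with standard deviation.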

In series [2] the test system is Human immunodeficiency virus 1. Nature of the series: Antiviral activity against wild type HIV1 NL4-3 infected in human MT4 cells assessed as reduction of viral p24 level cells […] relative to wild type HIV1 NL4-3 after 4 days by ELISA. To be noted: Human immunodeficiency virus 1, NL4-3, MT4, 96 h. The format is functional, organism-based. A general note: An ELISA detects its analyte on a solid surface through an enzyme-linked reagent.

For series [3], the system named is Liver microsomes. To be noted: human, 1 µM.
Series [4] deals with Liver microsomes. Nature of the series: Half life in human liver microsomes at 1 uM. On the technique in general: Liver microsomes are vesicles of endoplasmic reticulum, rich in cytochrome P450 enzymes.
Series [5] in a line: Cytotoxicity against human MT4 assessed as cell viability after 2 days. In kind it is cell-based. To be noted: MT4 cells, read-out: TD50.
The test system of series [6] is Human immunodeficiency virus 1. Nature of the series: Antiviral activity against HIV1 NL4-3 harboring QVT motif of Gag SP1 V370A mutant infected in human TZM-bl cells by fluorescence assay relative to wild type HIV1 NL4-3. In kind it is functional. The method, boiled down: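 Single-round infection of TZM-bl cells with HIV-1 NL4-3 or the NL4-3 V370A mutant. Tat-driven luciferase expression after viral entry was the read-out. Inhibition was taken as the reduction in luciferase signal relative to infected controls without compound, expressed as relative fluorescence units.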

Series [7] relates to Human immunodeficiency virus 1. Nature of the series: Antiviral activity against bevirimat-resistant HIV1 NL4-3 harboring QVT motif of Gag SP1 V370A mutant infected in human MT4 cells assessed as reduction of viral p24 level cells […] relative to wild type HIV1 NL4-3 after 4 days by ELISA. In kind it is functional, organism-based. The note with it: Human immunodeficiency virus 1, NL4-3, MT4, 96 h.

Series [8] relates to Human immunodeficiency virus 1. Nature of the series: Ratio of EC50 for bevirimat-resistant HIV1 NL4-3 harboring QVT motif of Gag SP1 V370A mutant to EC50 for wild type HIV1 NL4-3. In kind it is functional. The method, boiled down:
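Multi-cycle viral replication assay in MT4 cells infected with wild-type HIV-1 NL4-3 or the V370A Gag variant. EC50 was determined against each virus, and the fold ratio was taken as mutant EC50 over wild-type EC50.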

A short description of series [9]: Cytotoxicity against human TZM-bl assessed as cell viability at 4 uM after 2 days. To be noted: 48 h. In kind it is cell-based. The method, boiled down: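 Toxicity to TZM-bl cells was checked within the single-cycle infection assay at 4 μM.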
Series [10] has as its system Human immunodeficiency virus 1. In words: Antiviral activity against bevirimat-resistant HIV1 NL4-3 harboring QVT motif of Gag SP1 deltaV370 mutant infected in human MT4 cells assessed as reduction of viral p24 level cells […] relative to wild type HIV1 NL4-3 after 4 days by ELISA. The format is functional, organism-based. The note with it: Human immunodeficiency virus 1, NL4-3, MT4, 96 h. In short, it runs like this:
(§1)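 Multi-cycle viral replication assay in MT4 cells, run in parallel against wild-type NL4-3 and NL4-3 variants carrying V370A, ΔV370 or ΔT371 in Gag.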

Series [11] deals with Human immunodeficiency virus 1. Nature of the series: Antiviral activity against bevirimat-resistant HIV1 NL4-3 harboring QVT motif of Gag SP1 deltaT371 mutant infected in human MT4 cells assessed as reduction of viral p24 level cells […] relative to wild type HIV1 NL4-3 after 4 days by ELISA. The format is functional, organism-based. To be noted: Human immunodeficiency virus 1, NL4-3, MT4, 96 h. In short, it runs like this: as §1

In general, EC50 refers to the concentration at which the effect is half-maximal.

SMILES strings stand for the structures.

For the compound `C=C(C)[C@@H]1CC[C@]2(C(=O)NCCCCCCCCC(=O)N[C@@H](CCC(N)=O)C(=O)OC)CC[C@]3(C)[C@H](CC[C@@H]4[C@@]5(C)CC[C@H](O)C(C)(C)[C@@H]5CC[C@]43C)[C@@H]12`, the EC50 amounted to 90 nM in series [1], 1720 nM in series [2] and 20 nM in series [7]. The compound further returned a CLH in [3] of 0.23 mL/min/mg. The compound also came in with a t1/2 in series [4] of 30.13 min. The CC50 at 48 h in series [5] was 4.8 µM. Further, in [6], the “fold change (FC)” value came to 2. In addition, the “Ratio EC50” value in series [8] is reported as 5. Also, the Activity result in [9] is “Non-toxic”.

With `C=C(C)[C@@H]1CC[C@]2(C(=O)NCCCCCCCCC(=O)N[C@@H](CCC(N)=O)C(=O)OCc3ccccc3)CC[C@]3(C)[C@H](CC[C@@H]4[C@@]5(C)CC[C@H](O)C(C)(C)[C@@H]5CC[C@]43C)[C@@H]12`, the EC50 turned out to be 120 nM in series [1]; 23 nM in [10]; 190 nM in [2]; 50 nM in series [7]; 26 nM in [11]. In series [3], this compound gave a CLH of 0.169 mL/min/mg. In series [4], the t1/2 was found to be 41.01 min. Also, the CC50 at 48 h in series [5] came out at 15 µM. Moreover, the “fold change (FC)” value in series [6] is 2. Further, the “Ratio EC50” value in series [8] was determined as 5. Besides, the Activity entry in series [9] is listed as “Non-toxic”.

Consider `C=C(C)[C@@H]1CC[C@]2(C(=O)NCCOCCOCCNC(=O)C(C)C)CC[C@]3(C)[C@H](CC[C@@H]4[C@@]5(C)CC[C@H](O)C(C)(C)[C@@H]5CC[C@]43C)[C@@H]12`, for which, in series [1], the EC50 was more than 4000 nM. Besides, the Activity result in series [9] was “Non-toxic”.

Turning to `C=C(C)[C@@H]1CC[C@]2(C(=O)NCCOCCOCCNC(=O)Cc3nnn[nH]3)CC[C@]3(C)[C@H](CC[C@@H]4[C@@]5(C)CC[C@H](O)C(C)(C)[C@@H]5CC[C@]43C)[C@@H]12`, in [1], the EC50 is more than 4000 nM. Also, the Activity result in series [9] is listed as “Non-toxic”.

With `COC(=O)[C@H](CCC(N)=O)NC(=O)CCCCCCCCNC(=O)[C@]12CC[C@@H](C(C)C)[C@@H]1[C@H]1CC[C@@H]3[C@@]4(C)CC[C@H](O)C(C)(C)[C@@H]4CC[C@@]3(C)[C@]1(C)CC2`, the values for the EC50 in series [1], in [2] and in [7] were 50 nM, 580 nM and 20 nM, respectively. Further, the CLH in series [3] was 0.219 mL/min/mg. For the same compound, the t1/2 in series [4] came out at 31.64 min. Moreover, the CC50 at 48 h in [5] is 4.6 µM. Further, the “Ratio EC50” value in [8] was found to be 5. In addition, the Activity result in series [9] is reported as “Non-toxic”.

`CC(C)[C@@H]1CC[C@]2(C(=O)NCCCCCCCCC(=O)N[C@@H](CCC(N)=O)C(=O)O)CC[C@]3(C)[C@H](CC[C@@H]4[C@@]5(C)CC[C@H](O)C(C)(C)[C@@H]5CC[C@]43C)[C@@H]12`: the figures for the concentration for a half-maximal effect (EC50) in series [1], in series [2] and in series [7] were 40 nM, 830 nM and 240 nM, respectively. This compound gave a CLH in series [3] of 0.28 mL/min/mg. The t1/2 in series [4] stood at 24.75 min. The CC50 at 48 h in [5] turned out to be 18.6 µM. Besides, the “Ratio EC50” value in series [8] was found to be 5. Moreover, the Activity result in [9] was “Non-toxic”.

`C=C(C)[C@@H]1CC[C@]2(C(=O)NCCCCCCCNC(=O)[C@H](CCC(N)=O)NC(=O)OC(C)(C)C)CC[C@]3(C)[C@H](CC[C@@H]4[C@@]5(C)CC[C@H](O)C(C)(C)[C@@H]5CC[C@]43C)[C@@H]12`: the half-maximal effective concentration (EC50) in series [1] was found to be 40 nM; in series [2], 360 nM; in series [7] it was 90 nM. This compound also displayed a CLH in [3] of 0.366 mL/min/mg. In [4], this compound came in with a t1/2 of 18.93 min. In series [5], the CC50 at 48 h is 7.4 µM. Also, the “Ratio EC50” value in series [8] is given as 5. In [9], the Activity entry is reported as “Non-toxic”.

Consider `C=C(C)[C@@H]1CC[C@]2(C(=O)NCCCCCCCNC(C)=O)CC[C@]3(C)[C@H](CC[C@@H]4[C@@]5(C)CC[C@H](O)C(C)(C)[C@@H]5CC[C@]43C)[C@@H]12`, for which the EC50 worked out at 80 nM in [1]; 6 nM in series [10]; 120 nM in series [2]; 190 nM in [7]; 27 nM in series [11]. Moreover, the CLH in series [3] was 0.272 mL/min/mg. Also, in series [4], the t1/2 was found to be 25.48 min. Further, in [5], the CC50 at 48 h was 12.6 µM. Also, the “fold change (FC)” value in series [6] stood at 2. Also, in [9], the Activity entry is reported as “Non-toxic”.

Regarding `C=C(C)[C@@H]1CC[C@]2(C(=O)O)CC[C@]3(C)[C@H](CC[C@@H]4[C@@]5(C)CC[C@H](OC(=O)CC(C)(C)C(=O)O)C(C)(C)[C@@H]5CC[C@]43C)[C@@H]12` [BEVIRIMAT], the EC50 in series [10], in [7] and in series [11] was more than 4000 nM in each case. Besides, the CC50 at 48 h in [5] is more than 10 µM.

`Cc1cc(/C=C/C#N)cc(C)c1Nc1ccnc(Nc2ccc(C#N)cc2)n1` [RILPIVIRINE]: in series [5], the CC50 at 48 h is more than 0.1 µM.

For the origin of these results see ChEMBL document CHEMBL2057155, “Synthesis of betulinic acid derivatives as entry inhibitors against HIV-1 and bevirimat-resistant HIV-1 variants” (Bioorg Med Chem Lett, 2012).
